Hits are enriched below; roughly 1.4% of the tested compounds scored in any of these assays.
STAT1 blocker – STAT1 signaling inhibitors, primary screen, cell-based, HTS, luciferase reporter | 0.35% of 200,000 active | inhibition, % at 5.5 µM | AID 920, 2007 | NIH 3T3 STAT1-luciferase reporter, IFN-gamma, luminescence;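 active means inhibition above a set limit, the mean inhibition across all tested compounds plus 3 SD, cut at about 34% in these data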;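 further: 0% = IFN-gamma with DMSO and 100% = IFN-gamma with 300 µM nifuroxazide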
PERK inh – block of dimerizer-induced PERK translation repression, primary screen, PERK inhibitor project, CHO PERK-DD cells, SEAP luminescence, HTS. CHO PERK-DD fusion, SEAP luminescence translation reporter. Eukaryotic translation initiation factor 2-alpha kinase 3 (Homo sapiens), Q9NZJ5. inhibition, % at 5.6 µM. AID 1416, 2008. 0.17% of 220,000 active;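 active means inhibition above the mean inhibition of all tested compounds plus 3 SD, set separately per screening campaign, cut at about 2.9% in these data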;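 further: PERK kinase domain activated by AP20187 dimerizer at 100 nM; 0% = DMSO with dimerizer and 100% = rapamycin at 8.4 µM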
Target sequence (Q9NZJ5 whole entry, looked up, the tested form may be a part): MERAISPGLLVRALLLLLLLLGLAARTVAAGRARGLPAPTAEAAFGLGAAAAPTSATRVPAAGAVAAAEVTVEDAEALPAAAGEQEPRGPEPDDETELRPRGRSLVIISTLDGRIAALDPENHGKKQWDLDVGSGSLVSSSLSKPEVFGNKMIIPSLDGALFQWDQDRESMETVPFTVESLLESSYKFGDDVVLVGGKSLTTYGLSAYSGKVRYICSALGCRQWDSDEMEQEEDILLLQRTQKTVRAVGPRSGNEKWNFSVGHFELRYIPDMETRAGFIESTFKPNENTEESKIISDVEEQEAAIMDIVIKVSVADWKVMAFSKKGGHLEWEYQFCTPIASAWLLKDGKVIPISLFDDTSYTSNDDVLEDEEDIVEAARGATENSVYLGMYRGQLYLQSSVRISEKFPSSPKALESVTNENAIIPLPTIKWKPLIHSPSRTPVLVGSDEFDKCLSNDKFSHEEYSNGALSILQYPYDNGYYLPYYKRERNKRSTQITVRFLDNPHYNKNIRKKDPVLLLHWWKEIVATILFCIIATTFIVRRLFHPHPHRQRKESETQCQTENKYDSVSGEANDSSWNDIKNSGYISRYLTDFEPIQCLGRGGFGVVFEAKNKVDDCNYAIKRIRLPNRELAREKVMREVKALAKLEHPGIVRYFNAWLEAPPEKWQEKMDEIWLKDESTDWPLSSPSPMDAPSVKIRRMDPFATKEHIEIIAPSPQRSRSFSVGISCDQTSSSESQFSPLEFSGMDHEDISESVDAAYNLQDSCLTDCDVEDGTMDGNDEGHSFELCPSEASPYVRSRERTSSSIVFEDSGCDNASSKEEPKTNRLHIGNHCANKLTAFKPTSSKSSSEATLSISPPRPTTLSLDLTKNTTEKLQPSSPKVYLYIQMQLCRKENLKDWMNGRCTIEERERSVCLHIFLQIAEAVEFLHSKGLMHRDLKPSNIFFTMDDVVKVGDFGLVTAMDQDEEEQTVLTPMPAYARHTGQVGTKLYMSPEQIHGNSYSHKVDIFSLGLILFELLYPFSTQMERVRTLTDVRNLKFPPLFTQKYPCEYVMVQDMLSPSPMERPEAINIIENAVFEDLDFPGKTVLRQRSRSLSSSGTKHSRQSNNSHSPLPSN
Platelet DG rel – inhibitors of platelet dense granule secretion, primary screen, cell-based, MLPCN, human platelets; human platelet-rich plasma, SFLLRN dense granule ATP release, luminescence; inhibition, %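 (compounds screened at 7.5 µM in platelet-rich plasma)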; 0.22% of 300,000 active;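 active means mean replicate score, as percent of positive control, at or above 50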
STAT3 inh – IL-6 driven STAT3 reporter inhibitors, primary screen, U3A cells, luciferase, luminescence, MLSCN library; inhibition, % at 5.5 µM; IL-6 STAT3-luciferase reporter; host cell line lacks STAT1; 0.89% of 190,000 active; AID 862, 2007;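 active means inhibition above the mean inhibition across all screened compounds plus 3 SD, cut at about 44% in these data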;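 further: 0% = DMSO only wells and 100% = 100 µM nifuroxazide control wells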
STAT3 act-1 – IL-6 driven STAT3 reporter potentiators, primary screen, U3A cells, luciferase, luminescence, MLSCN library; IL-6 STAT3-luciferase reporter; 100% = signal with IL-6 EC80 alone; activation (% of control), % at 5.6 µM; 0.91% of 190,000 active; AID 871, 2007;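 active means activation above the screen-wide mean of compound activation plus 3 SD, cut at about 130% in these data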;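 further: 0% = background luminescence of wells with medium and substrate only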
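Test system: human U3A cells carrying STAT3-luciferase construct; control set: IL-6-only wells as 100% reference; timing: compound pre-incubation 1 h before IL-6, then 6 h stimulation at 37 °C; also added: IL-6 stimulus at 33 ng/mL final; evaluation: % activation versus median of IL-6-stimulated wells; detection: reporter luminescence signal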
STAT3 act-2 – STAT3 reporter potentiators, retest of hits, confirmation, U3A cells, luciferase, luminescence | IL-6 potentiation; U3A cells lack STAT1; 100 means same as IL-6 alone | potentiation (% of control), % at 5.7 µM | shares compounds with STAT3 act-1 | 64% of 1,200 active;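 active means percent activation of the STAT3 luciferase reporter above a set limit taken from the earlier primary screen, cut at about 130% in these data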;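 further: 0% = background signal of medium plus substrate and 100% = median of IL-6 with DMSO wells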
NFkB act STAT3ct – NF-kB reporter activators in human cells, counter-screen for STAT3 activator project. shares compounds with STAT3 act-1. NF-kappaB reporter activation. 11% of 1,200 active. AID 1309, 2008. activation (% of control), % at 5.7 µM; in the data active means activation above about 120%;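 further: reporter induced by TNF-alpha stimulation; 100% = median of stimulated DMSO wells and 0% = no signal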
STAT1 act – STAT1 reporter activators, IFN-gamma induced, counter-screen for STAT3 activator project, cell-based, NIH 3T3, luciferase luminescence; shares compounds with STAT3 act-1; NIH 3T3 STAT1-luciferase reporter; activation (% of control), % at 5.7 µM; 13% of 1,200 active;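 active means activation above the solvent-only control well mean plus 3 SD, set per screening run, cut at about 120% in these data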;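 further: 100% = IFN-gamma with DMSO median signal so 100% means no change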
* marks the source's active call; other numbers are inactive results; · = no result shown.

SMILES	STAT1 blocker	PERK inh	Platelet DG rel	STAT3 inh	STAT3 act-1	STAT3 act-2	NFkB act STAT3ct	STAT1 act
CC1=CC2=NC(=O)/C(=C\c3cc(C)n(-c4ccccc4F)c3C)C(=N)N2O1	-2	1	-3	-17	113	·	·	·
COc1ccc(-n2nc3cc(C)c(NC(=O)C(C)C)cc3n2)cc1	-43	1	-2	26	79	·	·	·
CCOC(=O)c1cnn(-c2ncnc3sc(C)c(C)c23)c1N	6	0	-15	-57	149*	143*	101	104
COc1cccc(CN2CCN(Cc3cc4ccccc4[nH]3)CC2CCO)c1 (stereo not drawn)	·	-2	2	·	·	·	·	·
CN1CCN(CCCC(=O)c2ccc(C3CCCC3)cc2)CC1	3	-1	-5	1	104	·	·	·
CC(C)Cn1c2c(c(O)c(C(=O)Nc3ccc(F)cc3)c1=O)CCCC2	-2	2	-4	2	101	·	·	·
Cc1cc(N/N=C/c2c[nH]c3ccccc23)c2ccccc2n1	5	0	0	-53	148*	141*	100	88
CCCN(CCC)C(=O)C1CCCN1S(=O)(=O)c1cccc2nsnc12 (stereo not drawn)	·	0	6	·	·	·	·	·
Cc1csc(SCC(=O)Nc2cc(S(=O)(=O)N(C)C)ccc2C)n1	·	·	-8	·	·	·	·	·
C/C(O)=C(\N=Nc1cc(C)ccc1O)C(N)=O	5	2	1	-46	143*	175*	129*	136*
Cn1nc(-c2ccc(Cl)cc2)c2cc(C(=O)NCCCN3CCOCC3)sc21	-1	-1	1	-63	155*	134*	109	96
Cc1[nH]nc2c1C1(CCN(C(=O)c3ccccc3)CC1)C(C#N)=C(N)O2	0	0	3	7	99	·	·	·
Cc1ccc(NC2=CC(=O)C(=O)c3ccccc32)cc1	-22	0	4	-2	105	·	·	·
COc1ccc(NC(=O)N2CCn3c2nc2ccccc23)cc1	-3	-1	11	-59	151*	137*	105	98
O=C(NC(=O)N1CCCCCC1)c1ccc(Cl)cc1	·	·	10	·	·	·	·	·
CCOC(=O)c1ccccc1Nc1cn(C(C)=O)c2ccccc12	11	-1	-27	-49	149*	156*	97	114
COc1cc(NS(=O)(=O)c2cn(C)cn2)cc(OC)c1	·	·	10	·	·	·	·	·
COc1ccc(OC)c(NC(=O)c2cc3ccccc3o2)c1	-8	0	-3	-43	136*	129	109	112
Cc1ccc(NC(=O)c2oc3ccccc3c2C)nc1	·	·	-16	·	·	·	·	·
Cc1ccc(Sc2c(C=O)c3ccccc3n2C)cc1	11	0	28	-63	157*	128	81	87
COc1ccc(CNC(=O)C(=O)NCC2OCCN2S(=O)(=O)c2cccs2)cc1 (stereo not drawn)	-6	0	7	-8	107	·	·	·
CC(C)OC(=O)c1cccnc1SCc1cc(=O)n2ccccc2n1	3	-1	9	-48	144*	127	105	104
CC1=NC(=O)C(N=Nc2ccccc2C)N1c1ccccc1 (stereo not drawn)	-6	1	·	-4	106	·	·	·
O=C(c1ccc(CSc2nc3ccncc3[nH]2)cc1)N1CCCCCC1	·	1	0	·	·	·	·	·
CCOc1ccc(NC(=O)C(Cc2ccccc2)N2C(=O)c3cccc4cccc(c34)C2=O)cc1 (stereo not drawn)	0	0	4	-36	138*	119	96	97
SMILES	STAT1 blocker	PERK inh	Platelet DG rel	STAT3 inh	STAT3 act-1	STAT3 act-2	NFkB act STAT3ct	STAT1 act
COc1ccc(C(=O)/C(C#N)=N/Nc2ccccc2[N+](=O)[O-])cc1	-7	1	8	5	99	·	·	·
CC(=O)Nc1sc(N/N=C\c2ccccc2)nc1-c1cccs1	-4	1	-4	-48	140*	177*	107	114
CN1CCC(OC(=O)c2cc3cc(Br)ccc3oc2=O)CC1	·	·	2	·	·	·	·	·
O=C(Nc1c(Cl)cc(Cl)cc1-c1nc2ccccc2s1)c1ccc(Br)o1	11	0	-2	-52	139*	115	101	71
CSc1nc(/C=C2\C=Nc3ccccc32)c(O)n1C	0	0	70*	-55	146*	155*	111	103
COC(=O)c1ccccc1NC(=O)CSc1nnc(-c2ccc(C)cc2)o1	-25	1	-1	-7	109	·	·	·
CSCCC(NC(=O)COc1ccccc1)C(=O)NCCOc1ccc(C)cc1 (stereo not drawn)	·	·	-2	·	·	·	·	·
COCc1ccc(CN2CCc3c([nH]c4ccccc34)C2C(C)(C)C)o1 (stereo not drawn)	17	0	8	-44	140*	141*	105	93
COc1ccc(C(=O)NCCCNC(=O)c2cccnc2)cc1Br	·	·	-4	·	·	·	·	·
Cc1noc(/C=C/N(C)C)c1S(=O)(=O)N1CCc2ccccc21	6	0	·	-56	151*	139*	103	97
CCn1cc([N+](=O)[O-])c(C(=O)N2N=C(c3ccc4ccccc4c3)CC2c2ccccc2O)n1 (stereo not drawn)	-8	-1	4	-58	151*	138*	102	102
Cc1ccc(OCCOc2ccc(Br)cc2)c([N+](=O)[O-])n1	-38	2	-3	-14	112	·	·	·
NNc1ncnc2sc3c(c12)CCC3	19	1	-1	-40	139*	137*	102	92
COc1ccc(N2CCN(C(=O)Cn3cnc4c(cnn4-c4ccc(C)cc4)c3=O)CC2)cc1	-2	0	-6	3	102	·	·	·
COc1ccc(-c2nnc(Nc3nc4c(OC)cccc4s3)o2)cc1	-7	1	3	-69	159*	137*	101	105
C/C(=C\C(=S)Nc1ccccc1)Nc1cccc2ccccc12	-14	-1	-3	-58	155*	142*	109	119
COc1ccccc1C(=O)NNC(=S)Nc1ccccc1	5	-1	-1	-34	139*	146*	102	92
Cc1c(C(=O)Nc2ccccn2)oc2ccccc12	-28	0	11	-59	154*	218*	142*	173*
Cc1ccc(C)c(SCC(=O)OC/C(O)=C(\C#N)c2nc3ccccc3[nH]2)c1	10	0	-4	-51	146*	150*	111	91

Source: PubChem BioAssay
